# What was measured:
# [1] = test system: STAT3; assay: Phosphoarray assay in HMDM; type: cell-based, human; conditions: LPS/nigericin, 10 µM, one donor
# [2] = biological target: NLRP3-ASC (Mus musculus, UniProt Q8R4B8); assay: Immunofluorescence and FRET analysis of NLRP3-ASC in J774A.1 cells; type: cell-based; conditions: J774A.1, LPS and nigericin, 10 µM
# How it was run: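 J774A.1 cells stimulated with LPS plus nigericin with test compound at 10 µM. After PBS wash: fixed and permeabilised in 70–30 acetone–methanol, blocked 1 h in 10% normal donkey serum. […] Then Alexa555/Alexa488 secondaries 1 h at room temperature, DAPI nuclei. FRET = Transfer − (Fd/D) − (Fa/Aa). Three independent experiments.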
# [3] = test system: NF-κB; assay: Flow cytometry of phosphokinases in spleen cells from treated mice; type: in vivo, mouse
# How it was run: (§1)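 Mice were given test compound or saline vehicle. Spleen-derived CD11b+CD3− cells were analysed either fresh (steady state) or after 30 min of in vitro LPS stimulation. Phosphorylation of NF-κB, IκB, IKK and IRAK4 was assessed by flow cytometry. Data are mean ± SEM.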
# [4] = test system: caspase-1; assay: Caspase-1 activity assay in J774A.1 cell lysates; type: cell-based, mouse; conditions: J774A.1, LPS/NIG, 50 µM, P = 0.003
# [5] = biological target: Human recombinant NLRP3 (Homo sapiens, UniProt Q96P20); assay: NLRP3 ATPase activity; type: biochemical; conditions: cell-free, 1 and 10 µM
# How it was run: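 Cell-free ATPase activity of recombinant NLRP3 was measured with test compound (n = 3). Bay11-7082 and 3,4-methylenedioxy-β-nitrostyrene served as positive-control NLRP3 inhibitors (n = 2 each).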
# [6] = test system: J774A.1 cells; assay: LDH release from J774A.1 cells; type: cell-based, mouse; conditions: J774A.1, LPS/ATP, P < 0.05
# How it was run: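 J774A.1 cells were stimulated with LPS plus ATP in the presence of increasing concentrations of test compound. LDH release was measured and reported as mean ± SEM. Data are representative of three independent experiments.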
# [7] = test system: NLRP3 inflammasome; assay: IL-1β release from freshly obtained human blood neutrophils; type: cell-based; conditions: primary human neutrophils
# How it was run: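 Freshly obtained human blood neutrophils were stimulated with LPS and ATP with test compound at 0.1, 1 and 10 µM. Supernatant IL-1β was measured by ELISA, and mature 17 kDa IL-1β by Western blot. IL-1β precursor was measured in the cell lysates. Data are mean ± SEM of cells from three healthy donors.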
# [8] = test system: IRAK4; assay: Flow cytometry of phosphokinases in spleen cells from treated mice; type: in vivo, mouse
# How it was run: as §1
# [9] = test system: NLRP3 inflammasome; assay: NLRP3 inflammasome stimulation of J774A.1 macrophages; type: cell-based, mouse
# [10] = test system: NLRP3 inflammasome; assay: Noncanonical NLRP3 inflammasome activation in THP-1 cells; type: cell-based; conditions: Homo sapiens, THP-1, read-out: maximal inhibition of IL-1β release
# How it was run: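 Wild-type and nlrp3-deficient human THP-1 cells were primed with the […] agonist Pam3CSK4, then transfected with LPS in the presence of test compound. IL-1β release was measured.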
# [11] = test system: NLRC4 inflammasome; assay: NLRC4 inflammasome activation in J774A.1 cells; type: cell-based, mouse; conditions: J774A.1, LPS and flagellin
# How it was run: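 J774A.1 murine macrophages primed with LPS, then stimulated with the dsDNA analog Poly(dA:dT) for AIM2 or with flagellin for NLRC4, in the presence of test compound. Secreted mature IL-1β and TNFα were measured in supernatants. Data are mean ± SEM from three independent experiments.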
# [12] = test system: Fyn; assay: Phosphoarray assay in HMDM; type: cell-based, human; conditions: LPS/nigericin, 10 µM, one donor
# [13] = test system: mice challenged with LPS-induced systemic inflammation; assay: In vivo LPS challenge; design: species or system mouse
# How it was run: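 Male C57BL/6J mice (22–26 g) received 200 mg/kg in 200 µL saline i.p. every 12 h × 5, or saline alone. One hour after the last dose: LPS (E. coli 055:B5) 5 mg/kg i.p., killed 2 h later. Peritoneal lavage with 10 mL cold PBS, spun 1,000 × g, 5 min. Spleen, lung, liver and quadriceps homogenates spun 13,000 × g, 20 min, 4 °C; cytokines normalised to total protein. n = 7–8 per group.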
# [14] = test system: IKK; assay: Flow cytometry of phosphokinases in spleen cells from treated mice; type: in vivo, mouse
# How it was run: as §1
# [15] = biological target: P2X7R (Homo sapiens, UniProt Q99572); assay: Whole-cell patch-clamp recordings on LPS-primed U937 cells; type: cell-based; conditions: 100 µM BzATP, OLT1177 0.1 nM and 100 µM
# How it was run: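 U937 cells on poly-L-lysine-coated dishes were primed with 1 μg/mL E. coli LPS for 5 h. Whole-cell patch clamp at room temperature, holding −60 mV. BzATP was diluted from a 100-mM stock to 100 µM in bath solution and applied by pressure microperfusion. Test compound (0.1 nM, 100 µM) was given in parallel cultures. ΔI compared by Wilcoxon signed-rank, shown as median with 25th–75th percentiles.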
# [16] = Human pharmacokinetic study, single oral dose; type: in vivo; conditions: for Cmax: both, human, plasma, po
# How it was run: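 Phase 1 study in fasted healthy subjects given a single oral dose of 100, 300 or 1,000 mg (n = 5 per dose group). Plasma concentration–time profiles were used to derive group mean Cmax and mean plasma elimination half-life.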
# [17] = fresh CD11b+CD3- spleen cells, mice 200 mg/kg i.p. x5, vs vehicle
# [18] = spleen cells from treated mice, LPS 30 min ex vivo
# [19] = 200 mg/kg i.p. every 12 h for five doses, 2 h after i.p. LPS 5 mg/kg
# [20] = 200 mg/kg i.p. x5, 2 h after LPS, organ homogenates
# Sequence of NLRP3-ASC (Q8R4B8 whole entry): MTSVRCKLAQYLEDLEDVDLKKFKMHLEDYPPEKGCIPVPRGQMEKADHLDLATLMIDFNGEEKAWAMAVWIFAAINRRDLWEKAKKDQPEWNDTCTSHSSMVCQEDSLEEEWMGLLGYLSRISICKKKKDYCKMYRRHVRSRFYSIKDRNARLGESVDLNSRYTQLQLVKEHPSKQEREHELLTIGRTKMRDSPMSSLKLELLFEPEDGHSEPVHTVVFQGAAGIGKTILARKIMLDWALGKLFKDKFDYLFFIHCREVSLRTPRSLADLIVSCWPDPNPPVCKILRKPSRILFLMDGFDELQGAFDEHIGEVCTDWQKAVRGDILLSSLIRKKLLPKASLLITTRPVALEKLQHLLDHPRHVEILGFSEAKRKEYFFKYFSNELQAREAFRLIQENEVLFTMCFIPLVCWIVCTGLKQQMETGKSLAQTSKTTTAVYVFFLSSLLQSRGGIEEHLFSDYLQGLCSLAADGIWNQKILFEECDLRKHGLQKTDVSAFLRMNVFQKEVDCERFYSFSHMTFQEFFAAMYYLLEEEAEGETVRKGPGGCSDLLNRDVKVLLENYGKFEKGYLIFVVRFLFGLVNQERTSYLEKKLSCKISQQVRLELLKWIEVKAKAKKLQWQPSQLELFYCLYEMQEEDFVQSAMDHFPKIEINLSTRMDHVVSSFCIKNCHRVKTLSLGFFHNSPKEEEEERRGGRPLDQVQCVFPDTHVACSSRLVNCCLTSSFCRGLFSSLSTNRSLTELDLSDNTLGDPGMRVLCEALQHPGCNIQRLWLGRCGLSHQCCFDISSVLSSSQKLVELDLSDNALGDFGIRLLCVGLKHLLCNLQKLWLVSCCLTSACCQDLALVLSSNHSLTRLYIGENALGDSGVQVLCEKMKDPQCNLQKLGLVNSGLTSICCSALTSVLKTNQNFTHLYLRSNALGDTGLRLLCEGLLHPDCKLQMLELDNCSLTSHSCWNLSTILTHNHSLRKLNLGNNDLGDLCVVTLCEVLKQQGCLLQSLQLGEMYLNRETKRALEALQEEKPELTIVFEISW
# Sequence of Human recombinant NLRP3 (Q96P20 whole entry): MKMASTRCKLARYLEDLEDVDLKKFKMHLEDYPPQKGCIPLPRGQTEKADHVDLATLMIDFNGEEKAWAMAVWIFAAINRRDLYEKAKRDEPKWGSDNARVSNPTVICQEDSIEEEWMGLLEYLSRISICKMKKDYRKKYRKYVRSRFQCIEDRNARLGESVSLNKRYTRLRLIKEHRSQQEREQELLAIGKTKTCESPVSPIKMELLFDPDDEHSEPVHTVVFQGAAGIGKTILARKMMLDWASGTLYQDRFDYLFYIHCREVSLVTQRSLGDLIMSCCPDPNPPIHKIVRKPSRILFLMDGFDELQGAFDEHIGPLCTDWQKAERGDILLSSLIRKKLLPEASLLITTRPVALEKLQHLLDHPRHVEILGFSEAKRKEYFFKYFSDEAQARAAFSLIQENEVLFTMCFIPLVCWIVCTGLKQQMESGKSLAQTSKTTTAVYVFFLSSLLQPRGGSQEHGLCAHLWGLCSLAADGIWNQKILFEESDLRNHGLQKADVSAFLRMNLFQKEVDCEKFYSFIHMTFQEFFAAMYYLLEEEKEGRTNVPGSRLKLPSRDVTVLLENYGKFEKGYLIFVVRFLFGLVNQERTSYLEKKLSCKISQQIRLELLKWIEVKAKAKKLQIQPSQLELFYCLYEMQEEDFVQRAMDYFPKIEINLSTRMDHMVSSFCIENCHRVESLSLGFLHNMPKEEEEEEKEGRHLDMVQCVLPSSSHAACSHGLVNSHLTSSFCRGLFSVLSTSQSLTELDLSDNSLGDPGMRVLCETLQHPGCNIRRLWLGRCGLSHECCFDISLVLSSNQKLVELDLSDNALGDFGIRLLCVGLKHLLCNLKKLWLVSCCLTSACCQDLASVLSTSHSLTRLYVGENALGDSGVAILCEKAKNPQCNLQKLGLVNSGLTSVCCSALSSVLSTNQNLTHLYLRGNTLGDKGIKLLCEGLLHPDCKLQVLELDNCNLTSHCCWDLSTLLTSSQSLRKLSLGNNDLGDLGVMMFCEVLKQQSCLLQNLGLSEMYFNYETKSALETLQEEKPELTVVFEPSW
# Sequence of P2X7R (Q99572 whole entry, the tested form may be a part): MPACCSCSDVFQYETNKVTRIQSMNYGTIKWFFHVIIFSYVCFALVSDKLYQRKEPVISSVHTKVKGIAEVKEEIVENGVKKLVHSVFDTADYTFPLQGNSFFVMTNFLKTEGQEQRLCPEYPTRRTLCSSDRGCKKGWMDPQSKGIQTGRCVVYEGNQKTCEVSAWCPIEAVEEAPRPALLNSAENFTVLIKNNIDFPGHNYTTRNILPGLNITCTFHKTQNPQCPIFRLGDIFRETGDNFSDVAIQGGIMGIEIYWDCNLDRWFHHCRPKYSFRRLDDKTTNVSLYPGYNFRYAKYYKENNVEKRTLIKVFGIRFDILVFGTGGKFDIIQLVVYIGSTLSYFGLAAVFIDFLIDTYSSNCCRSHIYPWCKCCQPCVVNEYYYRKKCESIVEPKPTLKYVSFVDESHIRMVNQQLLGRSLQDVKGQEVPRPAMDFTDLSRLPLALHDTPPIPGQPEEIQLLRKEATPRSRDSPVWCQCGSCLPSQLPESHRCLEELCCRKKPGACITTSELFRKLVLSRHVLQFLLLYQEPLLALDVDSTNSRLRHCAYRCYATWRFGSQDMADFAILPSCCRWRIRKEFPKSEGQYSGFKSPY
structure (smiles),measurement,setting,value
CS(=O)(=O)CCC#N [OLT1177],reduction in STAT3 phosphorylation,[1],33%
same,ASC speck structures (immunofluorescence),[2],reduction
same,NLRP3-ASC association (FRET intensity),[2],significant lower
same,steady-state constitutive phosphorylated NFκB,[3]; [17],significantly reduced
same,phosphorylated NF-κB after in vitro LPS,[3]; [18],significant reduction
same,reduction of activated caspase-1 in cell lysates,[4],35%
same,ATPase activity of recombinant NLRP3,[5],inhibited
same,release of LDH (cell death),[6],significantly reduced
same,total intracellular pool of the IL-1β precursor,[7]; LPS/ATP,without affecting
same,release of IL-1β,"[7]; LPS/ATP, 0.1, 1, and 10 µM",prevented
same,steady-state phosphorylated IRAK4,[8]; [17],no statistically significant changes
same,phosphorylated IRAK4 after in vitro LPS,[8]; [18],no change
same,release of IL-1β,"[9]; J774A.1 (Fig. S7B), LPS/nigericin, OLT1177 in combination with ACHP",to the levels of unstimulated cells
same,"reduction of IL-1β secretion, OLT1177 compared with MCC950","[9]; J774A.1, LPS and ATP, 10 to 0.01 µM",comparable
same,IL-1β release,"[9]; J774A.1, LPS and nigericin",inhibited
same,TNFα levels,"[9]; J774A.1, LPS and nigericin",without affecting
same,TNFα levels in supernatants,"[9]; J774A.1, LPS/ATP",no effect
same,intracellular level of the IL-1β and caspase-1 precursors,"[9]; J774A.1, LPS/ATP",no changes
same,reduction of IL-1β secretion,"[9]; J774A.1, LPS/ATP, nanomolar concentrations of OLT1177",50%
same,concentration that significantly reduced IL-1β release,"[9]; in vitro, across cell types",≤ 1 µM
same,inhibition at 10 µM,[10],70%
same,release of IL-1β and TNFα following NLRC4 inflammasome activation,[11],no effect
same,reduction in Fyn phosphorylation,[12],35%
same,reduction of peritoneal fluid CXCL1,[13]; [19],30%
same,reduction of peritoneal fluid IL-6,[13]; [19],44%
same,reduction of peritoneal fluid myeloperoxidase (MPO),[13]; [19],80%
same,"TNFα content in lung, liver, spleen, and skeletal muscle",[13]; [20],no significant changes
same,"total IL-1β content in lung, liver, spleen, and skeletal muscle",[13]; [20],significantly decreased
same,steady-state phosphorylated IKK,[14]; [17],no statistically significant changes
same,phosphorylated IKK after in vitro LPS,[14]; [18],significant reduction
same,BzATP-induced ion current change (P2X7R activation),[15],not affected
same,Cmax,[16]; 100 mg,2700 ng/mL
same,Cmax,[16]; 300 mg,9800 ng/mL
same,Cmax,[16]; 1000 mg,32000 ng/mL
same,mean peak plasma level,[16]; single oral dose 100 mg,20.3 µM
same,T½ el (plasma elimination half-life),"[16]; single oral dose 100 mg, fasted, mean, N=5",23.0 h

# From paper PMC5816172 (Proceedings of the National Academy of Sciences of the …, 2018)
